# Assay results as given in ChEMBL document CHEMBL4706514, “PSNCBAM-1 analogs: Structural evolutions and allosteric properties at cannabinoid CB1 receptor” (Eur J Med Chem, 2020).
# Activity calls are given as the source filed them. The calls are words filed in the database; no cut-off is given here.
# Legend:
# [1] = target: Cannabinoid receptor 1 (Homo sapiens) (UniProt P21554); experiment: Inverse agonist activity at human CB1 receptor expressed in CHO cell membranes assessed as decrease in cellular response up to 1 uM after 90 mins by [35S]-GTPgammaS binding based liquid scintillation spectrometric method; format: functional; conditions: Cell membrane, dose microM <=1, time 90.0 min
# Cannabinoid receptor 1 (Homo sapiens), sequence (P21554 whole entry): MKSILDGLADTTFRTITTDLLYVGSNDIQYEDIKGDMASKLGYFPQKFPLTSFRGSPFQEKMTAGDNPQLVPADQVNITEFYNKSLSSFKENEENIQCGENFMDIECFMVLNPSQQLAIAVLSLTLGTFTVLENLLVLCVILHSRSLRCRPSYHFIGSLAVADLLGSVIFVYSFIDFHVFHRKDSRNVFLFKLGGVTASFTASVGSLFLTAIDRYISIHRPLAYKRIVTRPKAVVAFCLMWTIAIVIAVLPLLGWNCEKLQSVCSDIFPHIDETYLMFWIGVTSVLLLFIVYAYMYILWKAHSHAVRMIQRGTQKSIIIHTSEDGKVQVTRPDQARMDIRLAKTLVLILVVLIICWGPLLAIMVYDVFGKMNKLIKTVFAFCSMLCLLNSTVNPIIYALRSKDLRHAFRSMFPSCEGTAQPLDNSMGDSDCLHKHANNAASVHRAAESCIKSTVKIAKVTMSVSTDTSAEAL
# In short: (§1)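 Compound alone, 1 nM to 10 µM (from 10.00 mM DMSO stocks; 0.1% DMSO per tube), incubated 90 min at 30 °C with hCB1-CHO membranes (50.0 µg protein/tube). Buffer: 50 mM Tris, 10 mM MgCl2, 100 mM NaCl, 0.2 mM EDTA, 1 mM DTT, pH 7.4, with [35S]GTPγS 0.1 nM and GDP 30 µM. Read by filtration and scintillation counting. Response expressed as % change from vehicle basal stimulation. Six independent experiments, each in duplicate.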
# [2] = target: Cannabinoid receptor 1 (Homo sapiens) (UniProt P21554); experiment: Negative allosteric modulation of human CB1 receptor expressed in CHO cell membranes assessed as decrease in CP55940-induced agonist activity at 1 uM after 90 mins by [35S]-GTPgammaS binding based liquid scintillation spectrometric method relative to control; format: functional; set-up: scale not given: the % may be the effect or the level left; conditions: Cell membrane
# In short: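 Test compound held fixed at 1 µM (from 10.00 mM DMSO stock) against CP55940 0.1 nM to 1 µM. Incubated with hCB1-CHO membranes (50.0 µg protein/tube, 0.1% DMSO) for 90 min at 30 °C, with [35S]GTPγS 0.1 nM and GDP 30 µM in Tris/MgCl2/NaCl/EDTA/DTT buffer, pH 7.4. Bound label filtered and counted. Data taken as % change over vehicle basal; mean of six experiments in duplicate.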
# [3] = target: Cannabinoid receptor 2 (Homo sapiens) (UniProt P34972); experiment: Positive allosteric modulation of human CB2 receptor expressed in CHO cell membranes assessed as increase in binding [3H]CP55940 to the receptor at 0.001 to 10 uM after 60 mins by liquid scintillation spectrometric method; conditions: Cell membrane, dose 0.001-10 µM
# Cannabinoid receptor 2 (Homo sapiens), sequence (P34972 whole entry): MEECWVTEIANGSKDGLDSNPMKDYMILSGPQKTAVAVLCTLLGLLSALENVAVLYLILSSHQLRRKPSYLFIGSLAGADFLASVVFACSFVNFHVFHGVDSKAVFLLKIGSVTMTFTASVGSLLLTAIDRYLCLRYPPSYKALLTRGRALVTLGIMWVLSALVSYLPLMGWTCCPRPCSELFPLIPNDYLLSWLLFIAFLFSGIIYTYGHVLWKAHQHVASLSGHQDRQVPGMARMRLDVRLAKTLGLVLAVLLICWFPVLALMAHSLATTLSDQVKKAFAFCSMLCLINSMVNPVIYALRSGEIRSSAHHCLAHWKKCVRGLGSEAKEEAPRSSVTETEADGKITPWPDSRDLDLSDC
# In short: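 Human CB2 stably expressed in CHO cells; membranes at 50.0 µg protein/tube with [3H]CP55940 0.700 nM and compound 1 nM to 10 µM (0.1% DMSO). Incubated 60 min at 37 °C, then filtered under vacuum with ice-cold Tris buffer and scintillation counted. Six independent experiments, each in duplicate.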
# [4] = target: Cannabinoid receptor 1 (Homo sapiens) (UniProt P21554); experiment: Inverse agonist activity at human CB1 receptor expressed in CHO cell membranes assessed as decrease in cellular response >1 uM after 90 mins by [35S]-GTPgammaS binding based liquid scintillation spectrometric method; format: functional; set-up: scale not given: the % may be the effect or the level left; conditions: Cell membrane, dose microM >1, time 90.0 min; in short: as §1
# [5] = target: Cannabinoid receptor 1 (Homo sapiens) (UniProt P21554); experiment: Negative allosteric modulation of human CB1 receptor expressed in CHO cell membranes assessed as decrease in CP55940-induced agonist activity at 100 nM after 90 mins by [35S]-GTPgammaS binding based liquid scintillation spectrometric method; format: functional; conditions: Cell membrane, filed as negative allosteric modulator
# [6] = target: Cannabinoid receptor 1 (Homo sapiens) (UniProt P21554); experiment: Positive allosteric modulation of human CB1 receptor expressed in CHO cell membranes assessed as increase in binding [3H]CP55940 to the receptor after 60 mins by liquid scintillation spectrometric method; conditions: Cell membrane, filed as positive allosteric modulator, dose 1-10000 nM
# In short: (§2)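 Membranes from CHO cells stably expressing human CB1 (50.0 µg protein/tube) incubated 60 min at 37 °C with [3H]CP55940 0.700 nM and compound 1 nM to 10 µM (from 10.00 mM DMSO stocks; 0.1% DMSO). Ended with ice-cold Tris buffer and vacuum filtration, six washes. Filters oven-dried, then scintillation counted. Six independent experiments in duplicate; one-sample t-test against zero.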
# [7] = target: Cannabinoid receptor 1 (Homo sapiens) (UniProt P21554); experiment: Positive allosteric modulation of human CB1 receptor expressed in CHO cell membranes assessed as increase in binding [3H]CP55940 to the receptor up to 10 uM after 60 mins by liquid scintillation spectrometric method relative to control; conditions: Cell membrane, filed as positive allosteric modulator, dose microM <=10, time 60.0 min; in short: as §2
# [8] = target: Cannabinoid receptor 1 (Homo sapiens) (UniProt P21554); experiment: Positive allosteric modulation of human CB1 receptor expressed in CHO cell membranes assessed as increase in binding [3H]CP55940 to the receptor at 1 uM after 60 mins by liquid scintillation spectrometric method relative to control; conditions: Cell membrane; in short: as §2
# [9] = target: Cannabinoid receptor 2 (Homo sapiens) (UniProt P34972); experiment: Binding affinity to human CB2 receptor expressed in CHO cell membranes assessed as displacement of [3H]CP55940 from the receptor > 1 uM after 60 mins by liquid scintillation spectrometric method; conditions: Cell membrane, dose microM >1, time 60.0 min
# [10] = target: Cannabinoid receptor 1 (Homo sapiens) (UniProt P21554); experiment: Inverse agonist activity at human CB1 receptor expressed in CHO cell membranes assessed as decrease in cellular response at 0.001 to 10 uM after 90 mins by [35S]-GTPgammaS binding based liquid scintillation spectrometric method relative to control; format: functional; set-up: scale not given: the % may be the effect or the level left; conditions: Cell membrane, dose 0.001-10 µM; in short: as §1
# [11] = target: Cannabinoid receptor 1 (Homo sapiens) (UniProt P21554); experiment: Inverse agonist activity at human CB1 receptor expressed in CHO cell membranes assessed as decrease in cellular response up to 10 uM after 90 mins by [35S]-GTPgammaS binding based liquid scintillation spectrometric method; format: functional; conditions: Cell membrane, dose microM <=10, time 90.0 min; in short: as §1
# [12] = target: Cannabinoid receptor 1 (Homo sapiens) (UniProt P21554); experiment: Positive allosteric modulation of human CB1 receptor expressed in CHO cell membranes assessed as increase in binding [3H]CP55940 to the receptor at 10 uM after 60 mins by liquid scintillation spectrometric method relative to control; conditions: Cell membrane; in short: as §2
Activity [2],Activity [6],Activity [7],SMILES,other results
30%,Dose-dependent effect,90%,O=C(Nc1ccc(Cl)cc1)Nc1cccc(Nc2ccc(F)cc2)c1,Activity [1]: inactive; Activity [3]: inactive; Activity [4]: 35%; Activity [5]: Active
,Dose-dependent effect,170%,O=C(Nc1ccc(Cl)cc1)Nc1cccc(Nc2ccccn2)c1,Activity [10]: 30%
inactive,Dose-dependent effect,50%,O=C(Nc1ccc(Cl)cc1)Nc1cccc(Nc2cccc(N3CCCCC3)n2)n1,Activity [11]: inactive
,Dose-dependent effect,70%,O=C(Nc1ccc(F)cc1)Nc1cccc(-c2cccc(N3CCCC3)c2)c1,Activity ([10]; filed as inverse agonist): 45%
inactive,Dose-dependent effect,60%,O=C(Nc1ccc(Cl)cc1)Nc1cccc(Nc2cccc(N3CCCC3)n2)n1,Activity [11]: inactive
,Dose-dependent effect,90%,O=C(Nc1ccc(Cl)cc1)Nc1cccc(Nc2ccccc2)c1,Activity [10]: 30%
,,,O=C(CCc1ccc(Cl)cc1)Nc1cccc(-c2cccc(N3CCCC3)c2)c1,Activity [12]: inactive

SMILES,Activity [2],Activity [6],Activity [7],other results
O=C(Nc1ccc(Cl)cc1)Nc1cccc(-c2cccc(N3CCCCC3)c2)c1,30%,,,Activity [1]: inactive; Activity [8]: 40%; Displacement [9]: Active; Activity [4]: 30%
